Data from ChEMBL document CHEMBL1143164, “Synthesis and structure-activity relationships of ring-opened 17-hydroxywortmannins: potent phosphoinositide 3-kinase inhibitors with improved properties and anticancer efficacy” (J Med Chem, 2008).

Assays:
[1] = target: Phosphatidylinositol 4,5-bisphosphate 3-kinase catalytic subunit alpha isoform (Homo sapiens, UniProt P42336); test: Inhibition of PI3K expressed in Escherichia coli by microtiter plate-based fluorescence polarization assay
Method in brief: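 Fluorescence polarization assay of PI3K activity with PIP2 substrate. Reactions contained 20 mM Hepes pH 7.5, 2 mM MgCl2, 0.05% CHAPS, 0.01% βME, 20 µM PIP2 and 25 µM ATP, and ran 15–30 min at room temperature. They were stopped with buffer holding 10 nM TAMRA-labeled probe and 40 nM GST-GRP1 (E. coli-expressed detector), then incubated 1–2 h before FP readout.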

[2] = system: LNCaP; test: Growth inhibition of human LNCap cells; assay type: functional, cell-based
[3] = target: Serine/threonine-protein kinase mTOR (Homo sapiens, UniProt P42345); test: Inhibition of mTOR

Phosphatidylinositol 4,5-bisphosphate 3-kinase catalytic subunit alpha isoform, sequence (P42336 whole entry, canonical isoform): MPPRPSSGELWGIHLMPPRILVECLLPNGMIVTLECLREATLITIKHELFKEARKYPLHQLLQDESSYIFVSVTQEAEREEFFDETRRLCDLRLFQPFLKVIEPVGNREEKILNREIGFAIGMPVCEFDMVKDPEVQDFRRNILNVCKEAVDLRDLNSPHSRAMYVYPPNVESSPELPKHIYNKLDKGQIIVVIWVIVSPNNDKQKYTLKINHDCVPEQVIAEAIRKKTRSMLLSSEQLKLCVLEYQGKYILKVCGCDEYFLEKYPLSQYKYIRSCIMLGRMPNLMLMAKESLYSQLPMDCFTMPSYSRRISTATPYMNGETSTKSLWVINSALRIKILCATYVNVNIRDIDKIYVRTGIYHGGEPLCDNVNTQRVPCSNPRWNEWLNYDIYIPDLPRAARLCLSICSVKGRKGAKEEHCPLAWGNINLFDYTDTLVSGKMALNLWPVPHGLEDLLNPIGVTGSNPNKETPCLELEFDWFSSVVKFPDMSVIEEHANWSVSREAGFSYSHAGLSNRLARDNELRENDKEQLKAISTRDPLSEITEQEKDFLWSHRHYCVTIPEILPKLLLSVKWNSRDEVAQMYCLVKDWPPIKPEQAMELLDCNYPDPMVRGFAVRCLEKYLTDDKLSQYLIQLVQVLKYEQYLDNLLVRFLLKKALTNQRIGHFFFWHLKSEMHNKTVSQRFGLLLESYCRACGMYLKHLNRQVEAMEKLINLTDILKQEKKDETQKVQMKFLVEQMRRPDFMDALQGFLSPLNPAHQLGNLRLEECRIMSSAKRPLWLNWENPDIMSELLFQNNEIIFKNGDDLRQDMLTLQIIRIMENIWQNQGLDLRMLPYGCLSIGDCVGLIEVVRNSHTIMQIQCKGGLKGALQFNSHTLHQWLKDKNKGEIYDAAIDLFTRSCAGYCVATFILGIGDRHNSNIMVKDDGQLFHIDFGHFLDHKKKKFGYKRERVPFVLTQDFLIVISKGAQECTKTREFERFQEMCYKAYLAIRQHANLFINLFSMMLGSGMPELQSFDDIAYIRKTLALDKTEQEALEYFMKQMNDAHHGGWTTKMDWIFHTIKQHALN

In the case of COC[C@H]1OC(=O)/C(=C/N2CCN(Cc3ccccc3)CC2)C2=C(O)C(=O)C3=C([C@H](OC(C)=O)C[C@]4(C)[C@@H](O)CC[C@@H]34)[C@]21C, the IC50 [1] is reported as 87 nM, the IC50 [2] is reported as 1650 nM and the IC50 [3] is reported as 890 nM.

For COC[C@H]1OC(=O)/C(=C/N(C)C(C)(C)C)C2=C(O)C(=O)C3=C([C@H](OC(C)=O)C[C@]4(C)[C@@H](O)CC[C@@H]34)[C@]21C, the IC50 [1] was 440 nM, the IC50 [2] was 189 nM and the IC50 [3] was 6500 nM.

In the case of COC[C@H]1OC(=O)/C(=C/N(CCO)CCO)C2=C(O)C(=O)C3=C([C@H](OC(C)=O)C[C@]4(C)[C@@H](O)CC[C@@H]34)[C@]21C, the IC50 [1] is reported as 918 nM, the IC50 [2] is reported as 131 nM and the IC50 [3] is reported as > 18700 nM.

COC[C@H]1OC(=O)/C(=C/N2CCC(N3CCCCC3)CC2)C2=C(O)C(=O)C3=C([C@H](OC(C)=O)C[C@]4(C)[C@@H](O)CC[C@@H]34)[C@]21C gave an IC50 [1] of 63 nM, an IC50 [2] of 1500 nM and an IC50 [3] of 568 nM.

CCN(CC)CCN(C)/C=C1/C(=O)O[C@H](COC)[C@@]2(C)C1=C(O)C(=O)C1=C2[C@H](OC(C)=O)C[C@]2(C)[C@@H](O)CC[C@@H]12 showed an IC50 [1] of 50 nM, an IC50 [2] of 2590 nM and an IC50 [3] of 767 nM.

In the case of COC[C@H]1OC(=O)/C(=C/N2CCC(C(=O)OC)CC2)C2=C(O)C(=O)C3=C([C@H](OC(C)=O)C[C@]4(C)[C@@H](O)CC[C@@H]34)[C@]21C, the IC50 [1] is reported as 31 nM, the IC50 [2] is reported as 506 nM and the IC50 [3] is reported as 1690 nM.

For CCN(/C=C1/C(=O)O[C@H](COC)[C@@]2(C)C1=C(O)C(=O)C1=C2[C@H](O)C[C@]2(C)[C@@H](O)CC[C@@H]12)CC, the IC50 [1] was 7850 nM, the IC50 [2] was 710 nM and the IC50 [3] was > 20000 nM.

With CCN/C=C1/C(=O)O[C@H](COC)[C@@]2(C)C1=C(O)C(=O)C1=C2[C@H](OC(C)=O)C[C@]2(C)[C@@H](O)CC[C@@H]12 the IC50 [1] was > 10000 nM, the IC50 [2] was 7070 nM and the IC50 [3] was > 20000 nM.

COC[C@H]1OC(=O)/C(=C/N2CCC(c3ccccc3)CC2)C2=C(O)C(=O)C3=C([C@H](OC(C)=O)C[C@]4(C)[C@@H](O)CC[C@@H]34)[C@]21C showed an IC50 [1] of 172 nM, an IC50 [2] of 1520 nM and an IC50 [3] of 2450 nM.

With COC[C@H]1OC(=O)/C(=C/NC(C)(C)C)C2=C(O)C(=O)C3=C([C@H](OC(C)=O)C[C@]4(C)[C@@H](O)CC[C@@H]34)[C@]21C the IC50 [1] was > 10000 nM, the IC50 [2] was 40700 nM and the IC50 [3] was > 20000 nM.

With COC[C@H]1OC(=O)/C(=C/NCCCN(C)C)C2=C(O)C(=O)C3=C([C@H](OC(C)=O)C[C@]4(C)[C@@H](O)CC[C@@H]34)[C@]21C the IC50 [1] was > 10000 nM, the IC50 [2] was 2020 nM and the IC50 [3] was > 20000 nM.

Work on COC[C@H]1OC(=O)/C(=C/N(C)CCCN2CCOCC2)C2=C(O)C(=O)C3=C([C@H](OC(C)=O)C[C@]4(C)[C@@H](O)CC[C@@H]34)[C@]21C yielded an IC50 [1] of 24 nM, an IC50 [2] of 595 nM and an IC50 [3] of 2290 nM.

Compound COC[C@H]1OC(=O)/C(=C/N2CCCCC2)C2=C(O)C(=O)C3=C([C@H](OC(C)=O)C[C@]4(C)[C@@H](O)CC[C@@H]34)[C@]21C has an IC50 [1] of 104 nM, an IC50 [2] of 1550 nM and an IC50 [3] of 1800 nM.

COC[C@H]1OC(=O)/C(=C/N2CCN(CCCN(C)C)CC2)C2=C(O)C(=O)C3=C([C@H](OC(C)=O)C[C@]4(C)[C@@H](O)CC[C@@H]34)[C@]21C was tested, and the IC50 [1] was 38 nM, the IC50 [2] was 831 nM and the IC50 [3] was 249 nM.

COC[C@H]1OC(=O)/C(=C/N(C)C2CCN(C)C2)C2=C(O)C(=O)C3=C([C@H](OC(C)=O)C[C@]4(C)[C@@H](O)CC[C@@H]34)[C@]21C (stereo partly drawn) was tested, and the IC50 [1] was 127 nM, the IC50 [2] was 1010 nM and the IC50 [3] was 1210 nM.

For COC[C@H]1OC(=O)/C(=C/N2CCCC2)C2=C(O)C(=O)C3=C([C@H](OC(C)=O)C[C@]4(C)[C@@H](O)CC[C@@H]34)[C@]21C, the IC50 [1] was 496 nM, the IC50 [2] was 257 nM and the IC50 [3] was > 20000 nM.

For COC[C@H]1OC(=O)/C(=C/N(C)CC(O)CO)C2=C(O)C(=O)C3=C([C@H](OC(C)=O)C[C@]4(C)[C@@H](O)CC[C@@H]34)[C@]21C (stereo partly drawn), the IC50 [1] was 199 nM, the IC50 [2] was 168 nM and the IC50 [3] was 1870 nM.

Work on COC[C@H]1OC(=O)/C(=C/N(C)CCCN2CCN(C)CC2)C2=C(O)C(=O)C3=C([C@H](OC(C)=O)C[C@]4(C)[C@@H](O)CC[C@@H]34)[C@]21C yielded an IC50 [1] of 10 nM, an IC50 [2] of 465 nM and an IC50 [3] of 2330 nM.

For COC[C@H]1OC(=O)/C(=C/N(CCN(C)C)Cc2ccccc2)C2=C(O)C(=O)C3=C([C@H](OC(C)=O)C[C@]4(C)[C@@H](O)CC[C@@H]34)[C@]21C, the IC50 [1] was 66 nM, the IC50 [2] was 1430 nM and the IC50 [3] was 5600 nM.

COC[C@H]1OC(=O)/C(=C/N2CCN(C3CCCCC3)CC2)C2=C(O)C(=O)C3=C([C@H](OC(C)=O)C[C@]4(C)[C@@H](O)CC[C@@H]34)[C@]21C was tested, and the IC50 [1] was 43 nM, the IC50 [2] was 1470 nM and the IC50 [3] was 820 nM.

Work on CCCCN(C)/C=C1/C(=O)O[C@H](COC)[C@@]2(C)C1=C(O)C(=O)C1=C2[C@H](OC(C)=O)C[C@]2(C)[C@@H](O)CC[C@@H]12 yielded an IC50 [1] of 635 nM, an IC50 [2] of 203 nM and an IC50 [3] of 8700 nM.

Compound CCN(/C=C1/C(=O)O[C@H](COC)[C@@]2(C)C1=C(O)C(=O)C1=C2[C@H](OC(C)=O)C[C@]2(C)[C@@H](O)CC[C@@H]12)CCCN(C)C has an IC50 [1] of 12 nM, an IC50 [2] of 535 nM and an IC50 [3] of 3570 nM.

With COC[C@H]1OC(=O)/C(=C/N(CCCN(C)C)C(C)(C)C)C2=C(O)C(=O)C3=C([C@H](OC(C)=O)C[C@]4(C)[C@@H](O)CC[C@@H]34)[C@]21C the IC50 [1] was 9.6 nM, the IC50 [2] was 919 nM and the IC50 [3] was 816 nM.

COC[C@H]1OC(=O)/C(=C/N(C)CCN(C)C)C2=C(O)C(=O)C3=C([C@H](OC(C)=O)C[C@]4(C)[C@@H](O)CC[C@@H]34)[C@]21C was tested, and the IC50 [1] was 8.4 nM, the IC50 [2] was 751 nM and the IC50 [3] was 1470 nM.

COC[C@H]1OC(=O)/C(=C/N(C)CCCN2CCN(c3ccc(OC)cc3)CC2)C2=C(O)C(=O)C3=C([C@H](OC(C)=O)C[C@]4(C)[C@@H](O)CC[C@@H]34)[C@]21C was tested, and the IC50 [1] was 15 nM, the IC50 [2] was 620 nM and the IC50 [3] was 1350 nM.

CCN(/C=C1/C(=O)O[C@H](COC)[C@@]2(C)C1=C(O)C(=O)C1=C2[C@H](OC(C)=O)C[C@]2(C)[C@@H](O)CC[C@@H]12)CCN(CC)CC gave an IC50 [1] of 24 nM, an IC50 [2] of 1310 nM and an IC50 [3] of 1480 nM.

Compound CCN(/C=C1/C(=O)O[C@H](COC)[C@@]2(C)C1=C(O)C(=O)C1=C2[C@H](OC(C)=O)C[C@]2(C)[C@@H](O)CC[C@@H]12)CCN(C)C has an IC50 [1] of 5 nM, an IC50 [2] of 1020 nM and an IC50 [3] of 878 nM.

COC[C@H]1OC(=O)/C(=C/N(CCC#N)Cc2ccccc2)C2=C(O)C(=O)C3=C([C@H](OC(C)=O)C[C@]4(C)[C@@H](O)CC[C@@H]34)[C@]21C was tested, and the IC50 [1] was 444 nM, the IC50 [2] was 144 nM and the IC50 [3] was > 1690 nM.

COC[C@H]1OC(=O)/C(=C/N(CCCN(C)C)CCCN(C)C)C2=C(O)C(=O)C3=C([C@H](OC(C)=O)C[C@]4(C)[C@@H](O)CC[C@@H]34)[C@]21C was tested, and the IC50 [1] was 22 nM, the IC50 [2] was 259 nM and the IC50 [3] was 3560 nM.

For COC[C@H]1OC(=O)/C(=C/N2CCN(CCN3CCOCC3)CC2)C2=C(O)C(=O)C3=C([C@H](OC(C)=O)C[C@]4(C)[C@@H](O)CC[C@@H]34)[C@]21C, the IC50 [1] was 78 nM, the IC50 [2] was 794 nM and the IC50 [3] was 619 nM.

Compound C=CCN(/C=C1/C(=O)O[C@H](COC)[C@@]2(C)C1=C(O)C(=O)C1=C2[C@H](OC(C)=O)C[C@]2(C)C(=O)CC[C@@H]12)CC=C [SONOLISIB] has an IC50 [1] of 88 nM, an IC50 [2] of 573 nM and an IC50 [3] of 3100 nM.
